Laboratory results: ChEMBL document CHEMBL4011605, “N-Piperonyl substitution on aminoquinoline-pyrimidine hybrids: Effect on the antiplasmodial potency” (Eur J Med Chem, 2017)
Active and inactive are the calls of the source. The calls are words filed in the database; no cut-off is given here.

Test system: Plasmodium falciparum
Assay: Antiplasmodial activity against chloroquine-sensitive Plasmodium falciparum D6 infected in red blood cells after 72 hrs by Malstat reagent based LDH assay
Type: functional, cell-based
Details: D6, 72 h

| Structure (SMILES) | IC50 [nM] |
| --- | --- |
| Cc1cc(N2CCOCC2)nc(N(CCNc2ccnc3cc(Cl)ccc23)Cc2ccc3c(c2)OCO3)n1 | 130 |
| Cc1cc(N(CCNc2ccnc3cc(Cl)ccc23)Cc2ccc3c(c2)OCO3)nc(N2CCCCC2)n1 | 50 |
| CCN1CCN(c2nc(C)cc(N(CCNc3ccnc4cc(Cl)ccc34)Cc3ccc4c(c3)OCO4)n2)CC1 | 20 |
| Cc1cc(N(CCNc2ccnc3cc(Cl)ccc23)Cc2ccc3c(c2)OCO3)nc(N2CCCC2)n1 | 40 |
| Cc1cc(Cl)nc(N(CCCNc2ccnc3cc(Cl)ccc23)Cc2ccc3c(c2)OCO3)n1 | 1110 |
| CCN1CCN(c2cc(C)nc(N(CCNc3ccnc4cc(Cl)ccc34)Cc3ccc4c(c3)OCO4)n2)CC1 | 30 |
| Cc1cc(N2CCCCC2)nc(N(CCNc2ccnc3cc(Cl)ccc23)Cc2ccc3c(c2)OCO3)n1 | 170 |
| Clc1ccc2c(NCCNCc3ccc4c(c3)OCO4)ccnc2c1 | 30 |
| Cc1cc(N(CCCNc2ccnc3cc(Cl)ccc23)Cc2ccc3c(c2)OCO3)nc(N2CCCCC2)n1 | 150 |
| Cc1cc(N2CCOCC2)nc(N(CCCNc2ccnc3cc(Cl)ccc23)Cc2ccc3c(c2)OCO3)n1 | 130 |
| Cc1cc(N(CCCNc2ccnc3cc(Cl)ccc23)Cc2ccc3c(c2)OCO3)nc(N2CCCC2)n1 | 50 |

Test system: Plasmodium falciparum
Assay: Antiplasmodial activity against chloroquine-resistant Plasmodium falciparum W2 infected in red blood cells after 72 hrs by Malstat reagent based LDH assay
Type: functional, cell-based
Details: W2, 72 h

| Structure (SMILES) | IC50 [nM] |
| --- | --- |
| Cc1cc(N2CCOCC2)nc(N(CCNc2ccnc3cc(Cl)ccc23)Cc2ccc3c(c2)OCO3)n1 | 810 |
| Cc1cc(N(CCNc2ccnc3cc(Cl)ccc23)Cc2ccc3c(c2)OCO3)nc(N2CCCCC2)n1 | 290 |
| CCN1CCN(c2nc(C)cc(N(CCNc3ccnc4cc(Cl)ccc34)Cc3ccc4c(c3)OCO4)n2)CC1 | 50 |
| Cc1cc(N(CCNc2ccnc3cc(Cl)ccc23)Cc2ccc3c(c2)OCO3)nc(N2CCCC2)n1 | 100 |
| Cc1cc(Cl)nc(N(CCCNc2ccnc3cc(Cl)ccc23)Cc2ccc3c(c2)OCO3)n1 | 5160 |
| CCN1CCN(c2cc(C)nc(N(CCNc3ccnc4cc(Cl)ccc34)Cc3ccc4c(c3)OCO4)n2)CC1 | 140 |
| Cc1cc(N2CCCCC2)nc(N(CCNc2ccnc3cc(Cl)ccc23)Cc2ccc3c(c2)OCO3)n1 | < 430 |
| Clc1ccc2c(NCCNCc3ccc4c(c3)OCO4)ccnc2c1 | 50 |
| Cc1cc(N(CCCNc2ccnc3cc(Cl)ccc23)Cc2ccc3c(c2)OCO3)nc(N2CCCCC2)n1 | 990 |
| Cc1cc(N2CCOCC2)nc(N(CCCNc2ccnc3cc(Cl)ccc23)Cc2ccc3c(c2)OCO3)n1 | 930 |
| Cc1cc(N(CCCNc2ccnc3cc(Cl)ccc23)Cc2ccc3c(c2)OCO3)nc(N2CCCC2)n1 | 90 |

Test system: not listed separately
Assay: Selectivity index, ratio of IC50 for African green monkey Vero cells to IC50 for chloroquine-sensitive Plasmodium falciparum D6
Type: toxicity
Details: read-out: Ratio IC50
Summary of the method: (§1)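 Selectivity index is the ratio of the VERO cytotoxicity IC50 to the antiplasmodial IC50 for the strain named. VERO cells were tested up to a highest concentration of 9 µM.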

| Structure (SMILES) | selectivity ratio |
| --- | --- |
| Cc1cc(N2CCOCC2)nc(N(CCNc2ccnc3cc(Cl)ccc23)Cc2ccc3c(c2)OCO3)n1 | 51.4 |
| Cc1cc(N(CCNc2ccnc3cc(Cl)ccc23)Cc2ccc3c(c2)OCO3)nc(N2CCCCC2)n1 | > 174 |
| CCN1CCN(c2nc(C)cc(N(CCNc3ccnc4cc(Cl)ccc34)Cc3ccc4c(c3)OCO4)n2)CC1 | > 243 |
| Cc1cc(N(CCNc2ccnc3cc(Cl)ccc23)Cc2ccc3c(c2)OCO3)nc(N2CCCC2)n1 | > 243 |
| Cc1cc(Cl)nc(N(CCCNc2ccnc3cc(Cl)ccc23)Cc2ccc3c(c2)OCO3)n1 | > 8.6 |
| CCN1CCN(c2cc(C)nc(N(CCNc3ccnc4cc(Cl)ccc34)Cc3ccc4c(c3)OCO4)n2)CC1 | > 239 |
| Cc1cc(N2CCCCC2)nc(N(CCNc2ccnc3cc(Cl)ccc23)Cc2ccc3c(c2)OCO3)n1 | > 53.6 |
| Clc1ccc2c(NCCNCc3ccc4c(c3)OCO4)ccnc2c1 | > 243 |
| Cc1cc(N(CCCNc2ccnc3cc(Cl)ccc23)Cc2ccc3c(c2)OCO3)nc(N2CCCCC2)n1 | > 59.8 |
| Cc1cc(N2CCOCC2)nc(N(CCCNc2ccnc3cc(Cl)ccc23)Cc2ccc3c(c2)OCO3)n1 | 67 |
| Cc1cc(N(CCCNc2ccnc3cc(Cl)ccc23)Cc2ccc3c(c2)OCO3)nc(N2CCCC2)n1 | > 192 |

Test system: not listed separately
Assay: Selectivity index, ratio of IC50 for African green monkey Vero cells to IC50 for chloroquine-resistant Plasmodium falciparum W2
Type: toxicity
Details: read-out: Ratio IC50
Summary of the method: as §1

| Structure (SMILES) | selectivity ratio |
| --- | --- |
| Cc1cc(N2CCOCC2)nc(N(CCNc2ccnc3cc(Cl)ccc23)Cc2ccc3c(c2)OCO3)n1 | 8.5 |
| Cc1cc(N(CCNc2ccnc3cc(Cl)ccc23)Cc2ccc3c(c2)OCO3)nc(N2CCCCC2)n1 | > 30.5 |
| CCN1CCN(c2nc(C)cc(N(CCNc3ccnc4cc(Cl)ccc34)Cc3ccc4c(c3)OCO4)n2)CC1 | > 60.4 |
| Cc1cc(N(CCNc2ccnc3cc(Cl)ccc23)Cc2ccc3c(c2)OCO3)nc(N2CCCC2)n1 | > 243 |
| Cc1cc(Cl)nc(N(CCCNc2ccnc3cc(Cl)ccc23)Cc2ccc3c(c2)OCO3)n1 | > 1.9 |
| CCN1CCN(c2cc(C)nc(N(CCNc3ccnc4cc(Cl)ccc34)Cc3ccc4c(c3)OCO4)n2)CC1 | > 60.4 |
| Cc1cc(N2CCCCC2)nc(N(CCNc2ccnc3cc(Cl)ccc23)Cc2ccc3c(c2)OCO3)n1 | > 15.9 |
| Clc1ccc2c(NCCNCc3ccc4c(c3)OCO4)ccnc2c1 | > 54.3 |
| Cc1cc(N(CCCNc2ccnc3cc(Cl)ccc23)Cc2ccc3c(c2)OCO3)nc(N2CCCCC2)n1 | > 8.8 |
| Cc1cc(N2CCOCC2)nc(N(CCCNc2ccnc3cc(Cl)ccc23)Cc2ccc3c(c2)OCO3)n1 | 9.4 |
| Cc1cc(N(CCCNc2ccnc3cc(Cl)ccc23)Cc2ccc3c(c2)OCO3)nc(N2CCCC2)n1 | > 96.9 |

Test system: Plasmodium falciparum
Assay: Potency index, ratio of chloroquine IC50 to compound IC50 for chloroquine-resistant Plasmodium falciparum W2
Type: functional
Details: not given

| Structure (SMILES) | Ratio IC50 |
| --- | --- |
| CCN1CCN(c2nc(C)cc(N(CCNc3ccnc4cc(Cl)ccc34)Cc3ccc4c(c3)OCO4)n2)CC1 | 8 |
| CCN1CCN(c2cc(C)nc(N(CCNc3ccnc4cc(Cl)ccc34)Cc3ccc4c(c3)OCO4)n2)CC1 | 2 - 5 |
| Clc1ccc2c(NCCNCc3ccc4c(c3)OCO4)ccnc2c1 | 8 |
| Cc1cc(N(CCCNc2ccnc3cc(Cl)ccc23)Cc2ccc3c(c2)OCO3)nc(N2CCCC2)n1 | 2 - 5 |

Test system: Vero
Assay: Cytotoxicity against African green monkey Vero cells up to 9 uM
Type: cell-based
Details: chlorocebus sabaeus

| Structure (SMILES) | Activity |
| --- | --- |
| Cc1cc(N(CCNc2ccnc3cc(Cl)ccc23)Cc2ccc3c(c2)OCO3)nc(N2CCCCC2)n1 | Non-Toxic |
| CCN1CCN(c2nc(C)cc(N(CCNc3ccnc4cc(Cl)ccc34)Cc3ccc4c(c3)OCO4)n2)CC1 | Non-Toxic |
| Cc1cc(N(CCNc2ccnc3cc(Cl)ccc23)Cc2ccc3c(c2)OCO3)nc(N2CCCC2)n1 | Non-Toxic |
| Cc1cc(Cl)nc(N(CCCNc2ccnc3cc(Cl)ccc23)Cc2ccc3c(c2)OCO3)n1 | Non-Toxic |
| CCN1CCN(c2cc(C)nc(N(CCNc3ccnc4cc(Cl)ccc34)Cc3ccc4c(c3)OCO4)n2)CC1 | Non-Toxic |
| Cc1cc(N2CCCCC2)nc(N(CCNc2ccnc3cc(Cl)ccc23)Cc2ccc3c(c2)OCO3)n1 | Non-Toxic |
| Clc1ccc2c(NCCNCc3ccc4c(c3)OCO4)ccnc2c1 | Non-Toxic |
| Cc1cc(N(CCCNc2ccnc3cc(Cl)ccc23)Cc2ccc3c(c2)OCO3)nc(N2CCCCC2)n1 | Non-Toxic |
| Cc1cc(N(CCCNc2ccnc3cc(Cl)ccc23)Cc2ccc3c(c2)OCO3)nc(N2CCCC2)n1 | Non-Toxic |

Test system: mu-oxodimeric heme
Assay: Binding affinity to mu-oxodimeric heme (unknown origin) in aqueous NaOH solution assessed as 1:1 stoichiometry for heme-compound complex at 10 uM at pH 5.8 by Job's plot method
Details: not given

| Structure (SMILES) | Activity |
| --- | --- |
| CCN1CCN(c2nc(C)cc(N(CCNc3ccnc4cc(Cl)ccc34)Cc3ccc4c(c3)OCO4)n2)CC1 | Active |

Test system: Vero
Assay: Cytotoxicity against African green monkey Vero cells
Type: cell-based
Details: chlorocebus sabaeus
Summary of the method: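 VERO (mammalian) cells were exposed to compounds up to a highest tested concentration of 9 µM. Cytotoxicity was expressed as IC50.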

| Structure (SMILES) | IC50 [nM] |
| --- | --- |
| Cc1cc(N2CCOCC2)nc(N(CCNc2ccnc3cc(Cl)ccc23)Cc2ccc3c(c2)OCO3)n1 | 6860 |
| Cc1cc(N2CCOCC2)nc(N(CCCNc2ccnc3cc(Cl)ccc23)Cc2ccc3c(c2)OCO3)n1 | 8680 |

Test system: mu-oxodimeric heme
Assay: Binding affinity to mu-oxodimeric heme (unknown origin) in aqueous NaOH solution at 0.5 to 70 uM at pH 5.8 by titration-based UV-vis spectrophotometric analysis
Details: not given
Summary of the method: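 µ-Oxodimeric heme: hemin chloride is dissolved to 1.0 mM in 0.1 M aqueous NaOH with 30 min sonication, then diluted to 10 µM in 20 mM phosphate pH 5.8. Aliquots of a 1.0 mM drug stock are added stepwise (0.5–70 µM), and absorbance at 362 nm is recorded.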

| Structure (SMILES) | Activity |
| --- | --- |
| CCN1CCN(c2nc(C)cc(N(CCNc3ccnc4cc(Cl)ccc34)Cc3ccc4c(c3)OCO4)n2)CC1 | Active |

Test system: Heme
Assay: Binding affinity to monomeric heme (unknown origin) assessed as decrease in intensity of soret band at 0.5 to 70 uM at pH 5.4 and 7.4 by titration based UV-vis spectrophotometric analysis
Details: not given
Summary of the method: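 Hemin stock (1.0 mM in DMSO, kept at 4 °C in the dark) is diluted daily to 10 µM monomeric heme in 0.02 M HEPES pH 7.4 or 0.02 M MES pH 5.4. Drug comes from a 1.0 mM DMSO stock and is titrated at 0.5–70 µM. After each addition the sample is mixed and the Soret band at 402 nm is read.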

| Structure (SMILES) | Activity |
| --- | --- |
| CCN1CCN(c2nc(C)cc(N(CCNc3ccnc4cc(Cl)ccc34)Cc3ccc4c(c3)OCO4)n2)CC1 | Active |

Test system: Heme
Assay: Binding affinity to monomeric heme (unknown origin) assessed as mole fraction of compound required to show 1:1 stoichiometry for heme-compound complex at pH 5.4 to 7.4 by Job's plot method
Details: not given
Summary of the method: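 Binding stoichiometry with monomeric heme is found by Job's continuous variation. Total drug plus heme is held at 10 µM, at pH 7.4 (HEPES) and at pH 5.4 (MES), with heme from a DMSO hemin stock. Absorbance is plotted against drug mole fraction.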

| Structure (SMILES) | Activity [molar ratio] |
| --- | --- |
| CCN1CCN(c2nc(C)cc(N(CCNc3ccnc4cc(Cl)ccc34)Cc3ccc4c(c3)OCO4)n2)CC1 | 0.5 |
